Data on nine compounds can be found in ChEMBL document CHEMBL1154866, “Lanostane triterpenes from the fruiting bodies of Ganoderma lucidum and their inhibitory effects on adipocyte differentiation in 3T3-L1 Cells” (J Nat Prod, 2010).

The test system of the first series is 3T3-L1. Nature of the series: Inhibition of adipocytes differentiation in mouse 3T3L1 cells assessed as lipid accumulation at 40 ug/ml after 8 days by Oil red O staining relative to control. The format is functional. The following applies: 3T3-L1, 192 h. Summed up:
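Differentiation induced 2 days post-confluence with DEX, 0.5 mM IBMX and insulin in DMEM/10% FBS for 2 days, then DMEM/FBS/insulin refreshed every 2 days. Sample added every 2 days for 8 days (40 µg/mL, or 5–40 µg/mL series). Day 8: PBS wash, 4% formaldehyde fixation, oil red O 30 min, dye eluted with 2-propanol, A510 versus untreated control. Mean ± SD, n=3.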
As a reminder, the inhibition is the percentage by which the read-out fell short of the control. In the case of `CCCCOC(=O)C(C)CC(=O)C[C@@H](C)[C@H]1C[C@H](O)[C@@]2(C)C3=C(C(=O)C[C@]12C)[C@@]1(C)CCC(=O)C(C)(C)[C@@H]1C[C@@H]3O` (stereo partly specified) [BUTYL GANODERATE A], the inhibition at 40 µg/mL was 22%.
Turning to `COC(=O)C(C)CC(=O)C[C@@H](C)[C@H]1CC(=O)[C@@]2(C)C3=C(C(=O)[C@@H](OC(C)=O)[C@]12C)[C@@]1(C)CC[C@H](O)C(C)(C)[C@@H]1CC3=O` (stereo partly specified) [METHYL GANODERATE H], the inhibition at 40 µg/mL stood at 22%.
Take `COC(=O)C(C)CC(=O)C[C@@H](C)[C@H]1CC(=O)[C@@]2(C)C3=C(C(=O)C[C@]12C)[C@@]1(C)CC[C@H](O)C(C)(C)[C@@H]1C[C@@H]3O` (stereo partly specified) [METHYL GANODERATE B]: the inhibition at 40 µg/mL was 22%.
Take `C[C@H](CC(=O)C[C@@H](C)[C@H]1CC(=O)[C@@]2(C)C3=C(C(=O)C[C@]12C)[C@@]1(C)CCC(=O)C(C)(C)[C@@H]1CC3=O)C(=O)O` [GANODERIC ACID E]: the inhibition at 40 µg/mL is 22%.
Same read-out and setting: for `CC(CC(=O)C[C@@H](C)[C@H]1CC(=O)[C@@]2(C)C3=C(C(=O)C[C@]12C)[C@@]1(C)CC[C@H](O)C(C)(C)[C@@H]1C[C@@H]3O)C(=O)O` (stereo partly specified) [GANODERIC ACID B] the value was 22%.
On the same count and under the same terms, for `C[C@H](CC(=O)C[C@@H](C)[C@H]1C[C@H](O)[C@@]2(C)C3=C(C(=O)C[C@]12C)[C@@]1(C)CCC(=O)C(C)(C)[C@@H]1C[C@@H]3O)C(=O)O` [GANODERIC ACID A] the value was 22%; for `CCCCOC(=O)CC[C@@H](C)[C@H]1CC(=O)[C@@]2(C)C3=C(C(=O)C[C@]12C)[C@@]1(C)CCC(=O)C(C)(C)[C@@H]1C[C@@H]3O` [BUTYL LUCIDENATE A], 22%.
As to `COC(=O)CC[C@@H](C)[C@H]1CC(=O)[C@@]2(C)C3=C(C(=O)[C@@H](OC(C)=O)[C@]12C)[C@@]1(C)CC[C@H](O)C(C)(C)[C@@H]1C[C@@H]3O` [METHYL LUCIDENATE P], the inhibition at 40 µg/mL was determined as 22%.
Same read-out and setting: for `CC(CC(=O)C[C@@H](C)[C@H]1C[C@H](O)[C@@]2(C)C3=C(C(=O)C[C@]12C)[C@@]1(C)CCC(=O)C(C)(C)[C@@H]1CC3)C(=O)O` (stereo partly specified) [GANOLUCIDIC ACID A] the value was 22%.

Another series concerns 3T3-L1. Nature of the series: Cytotoxicity against mouse 3T3L1 cells at 80 ug/ml after 2 days by MTT assay. The class given is cell-based. The following applies: 3t3-l1, 48 h. The gist of the method: (§1)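 3T3-L1 preadipocytes seeded at 1 × 10^4 cells/well in DMEM + 10% bovine calf serum, 37 °C, 5% CO2. After 24 h, vehicle or sample (10 to 80 µg/mL) added in serum-free DMEM. After a further 24 h, MTT added for 2 h. Formazan dissolved in DMSO, OD read at 570 nm.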
Regarding `CCCCOC(=O)C(C)CC(=O)C[C@@H](C)[C@H]1C[C@H](O)[C@@]2(C)C3=C(C(=O)C[C@]12C)[C@@]1(C)CCC(=O)C(C)(C)[C@@H]1C[C@@H]3O` (stereo partly specified) [BUTYL GANODERATE A], the Activity entry is “Toxic”.
As to `CCCCOC(=O)CC[C@@H](C)[C@H]1CC(=O)[C@@]2(C)C3=C(C(=O)C[C@]12C)[C@@]1(C)CCC(=O)C(C)(C)[C@@H]1C[C@@H]3O` [BUTYL LUCIDENATE A], the Activity result is listed as “Toxic”.
Take `CC(CC(=O)C[C@@H](C)[C@H]1C[C@H](O)[C@@]2(C)C3=C(C(=O)C[C@]12C)[C@@]1(C)CCC(=O)C(C)(C)[C@@H]1CC3)C(=O)O` (stereo partly specified) [GANOLUCIDIC ACID A]: the Activity entry is recorded as “Toxic”.

Another series concerns 3T3-L1. Put plainly: Cytotoxicity against mouse 3T3L1 cells at 40 ug/ml after 2 days by MTT assay. The format is cell-based. The following applies: 3t3-l1, 48 h. The gist of the method:
as §1
(In general: Tetrazolium dyes change colour on reduction, which living cells bring about.)
As to `CCCCOC(=O)C(C)CC(=O)C[C@@H](C)[C@H]1C[C@H](O)[C@@]2(C)C3=C(C(=O)C[C@]12C)[C@@]1(C)CCC(=O)C(C)(C)[C@@H]1C[C@@H]3O` (stereo partly specified) [BUTYL GANODERATE A], the Activity entry was “Non-toxic”.
Regarding `COC(=O)C(C)CC(=O)C[C@@H](C)[C@H]1CC(=O)[C@@]2(C)C3=C(C(=O)[C@@H](OC(C)=O)[C@]12C)[C@@]1(C)CC[C@H](O)C(C)(C)[C@@H]1CC3=O` (stereo partly specified) [METHYL GANODERATE H], the Activity entry is reported as “Non-toxic”.
As for `COC(=O)C(C)CC(=O)C[C@@H](C)[C@H]1CC(=O)[C@@]2(C)C3=C(C(=O)C[C@]12C)[C@@]1(C)CC[C@H](O)C(C)(C)[C@@H]1C[C@@H]3O` (stereo partly specified) [METHYL GANODERATE B], the Activity result is given as “Non-toxic”.
The same measure, in the same setting: under `C[C@H](CC(=O)C[C@@H](C)[C@H]1CC(=O)[C@@]2(C)C3=C(C(=O)C[C@]12C)[C@@]1(C)CCC(=O)C(C)(C)[C@@H]1CC3=O)C(=O)O` [GANODERIC ACID E] stands “Non-toxic”.
Take `CC(CC(=O)C[C@@H](C)[C@H]1CC(=O)[C@@]2(C)C3=C(C(=O)C[C@]12C)[C@@]1(C)CC[C@H](O)C(C)(C)[C@@H]1C[C@@H]3O)C(=O)O` (stereo partly specified) [GANODERIC ACID B]: the Activity result is recorded as “Non-toxic”.
For `C[C@H](CC(=O)C[C@@H](C)[C@H]1C[C@H](O)[C@@]2(C)C3=C(C(=O)C[C@]12C)[C@@]1(C)CCC(=O)C(C)(C)[C@@H]1C[C@@H]3O)C(=O)O` [GANODERIC ACID A], the Activity result is given as “Non-toxic”.
On to `CCCCOC(=O)CC[C@@H](C)[C@H]1CC(=O)[C@@]2(C)C3=C(C(=O)C[C@]12C)[C@@]1(C)CCC(=O)C(C)(C)[C@@H]1C[C@@H]3O` [BUTYL LUCIDENATE A], for which the Activity result is “Non-toxic”.
Still for that read-out and setting: under `COC(=O)CC[C@@H](C)[C@H]1CC(=O)[C@@]2(C)C3=C(C(=O)[C@@H](OC(C)=O)[C@]12C)[C@@]1(C)CC[C@H](O)C(C)(C)[C@@H]1C[C@@H]3O` [METHYL LUCIDENATE P] stands “Non-toxic”.
Regarding `CC(CC(=O)C[C@@H](C)[C@H]1C[C@H](O)[C@@]2(C)C3=C(C(=O)C[C@]12C)[C@@]1(C)CCC(=O)C(C)(C)[C@@H]1CC3)C(=O)O` (stereo partly specified) [GANOLUCIDIC ACID A], the Activity result is recorded as “Non-toxic”.
